Measured values taken from ChEMBL document CHEMBL1133571, “Extended TIP(P) analogues as precursors for labeled delta-opioid receptor ligands” (J Med Chem, 2000).
“And” between values parts separate entries of the source, which are not always exact repeats. Identical values can stand only once. Where a SMILES comes first, the peptide text is derived from it. [ ]: non-standard residue; d: D form. Tic = O=C(O)[C@@H]1Cc2ccccc2CN1

Tests used:
[1] = target: Delta-type opioid receptor (Homo sapiens, UniProt P41143); assay: Affinity towards human Opioid receptor delta 1 on CHO cell membranes using [3H]DPDPE displacement.
How it was run: (§1)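 Membranes from CHO cells stably expressing cloned δ or µ receptors. Incubated 90 min at 22 °C with peptide concentrations up to 10 µM, 3 mM Mg2+, and peptidase inhibitors (10 µM bestatin, 30 µM captopril, 50 µM L-leucyl-L-leucine). Nonspecific binding measured with 10 µM unlabeled ligand. IC50 from nonlinear regression converted to Ki by Cheng-Prusoff (KD: [3H]DPDPE 0.5 nM, δ; [3H]DAMGO 0.644 nM, µ).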

[2] = target: Mu-type opioid receptor (Homo sapiens, UniProt P35372); assay: Affinity towards human Opioid receptor mu 1 on CHO cell membranes using [3H]DAMGO displacement.; how it was run: as §1
Sequence of Mu-type opioid receptor (P35372 whole entry): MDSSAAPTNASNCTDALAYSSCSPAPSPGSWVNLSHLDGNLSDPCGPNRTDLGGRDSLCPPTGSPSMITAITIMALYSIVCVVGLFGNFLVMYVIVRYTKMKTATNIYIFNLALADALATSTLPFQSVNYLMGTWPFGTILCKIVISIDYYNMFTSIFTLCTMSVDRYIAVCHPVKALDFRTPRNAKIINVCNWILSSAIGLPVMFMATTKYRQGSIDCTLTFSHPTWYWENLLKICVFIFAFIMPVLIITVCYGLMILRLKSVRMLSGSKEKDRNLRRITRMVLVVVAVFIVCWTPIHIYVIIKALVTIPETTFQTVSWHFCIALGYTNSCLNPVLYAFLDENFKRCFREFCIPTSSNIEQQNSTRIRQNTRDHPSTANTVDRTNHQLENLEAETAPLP

Sequence of Delta-type opioid receptor (P41143 whole entry): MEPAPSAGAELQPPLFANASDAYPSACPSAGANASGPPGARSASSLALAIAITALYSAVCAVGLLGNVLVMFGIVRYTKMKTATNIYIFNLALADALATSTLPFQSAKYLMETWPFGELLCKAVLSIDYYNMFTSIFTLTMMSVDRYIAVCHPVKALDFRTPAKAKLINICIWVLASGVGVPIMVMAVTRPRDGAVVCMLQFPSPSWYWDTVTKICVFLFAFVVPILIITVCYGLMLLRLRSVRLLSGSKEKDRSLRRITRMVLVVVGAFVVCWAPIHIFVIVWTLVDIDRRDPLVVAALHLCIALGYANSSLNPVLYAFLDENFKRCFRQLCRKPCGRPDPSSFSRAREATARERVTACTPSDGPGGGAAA

SMILES: NC(=O)[C@@H](CC(=O)O)NC(=O)[C@H](Cc1ccccc1)NC(=O)[C@@H]1Cc2ccccc2CN1C(=O)[C@@H](N)Cc1ccc(O)cc1
- Ki [1]: 69 nM
- Ki [2]: > 4500 nM

SMILES: NC(=O)CC[C@@H](NC(=O)[C@H](Cc1ccccc1)NC(=O)[C@@H]1Cc2ccccc2CN1C(=O)[C@@H](N)Cc1ccc(O)cc1)C(=O)O
- Ki [1]: 5 nM
- Ki [2]: > 4500 nM

SMILES: NC(=O)[C@H](CC(=O)O)NC(=O)[C@H](Cc1ccccc1)NC(=O)[C@@H]1Cc2ccccc2CN1C(=O)[C@@H](N)Cc1ccc(O)cc1
- Ki [1]: 21.4 nM
- Ki [2]: > 4500 nM

SMILES: N[C@@H](Cc1ccc(O)cc1)C(=O)N1Cc2ccccc2C[C@H]1C(=O)N[C@@H](Cc1ccccc1)C(=O)O (H-Tyr-[Tic]-Phe-OH)
- Ki [1]: 148 nM
- Ki [2]: > 4500 nM

SMILES: N[C@@H](Cc1ccc(O)cc1)C(=O)N1Cc2ccccc2C[C@H]1C(=O)N[C@@H](Cc1ccccc1)C(=O)N[C@@H](Cc1ccccc1)C(=O)O (H-Y[Tic]FF-OH)
- Ki [1]: 6.1 nM and 1.22 nM
- Ki [2]: > 4500 nM

SMILES: NC(=O)CC[C@H](NC(=O)[C@H](Cc1ccccc1)NC(=O)[C@@H]1Cc2ccccc2CN1C(=O)[C@@H](N)Cc1ccc(O)cc1)C(=O)O
- Ki [1]: 37.7 nM
- Ki [2]: > 4500 nM

SMILES: NC(=O)[C@H](CCC(=O)O)NC(=O)[C@H](Cc1ccccc1)NC(=O)[C@@H]1Cc2ccccc2CN1C(=O)[C@@H](N)Cc1ccc(O)cc1
- Ki [1]: 19.9 nM
- Ki [2]: 4500 nM

SMILES: NC(=O)CC[C@@H](NC(=O)[C@H](Cc1ccccc1)NC(=O)[C@H](Cc1ccccc1)NC(=O)[C@@H]1Cc2ccccc2CN1C(=O)[C@@H](N)Cc1ccc(O)cc1)C(=O)O
- Ki [1]: 5.1 nM
- Ki [2]: > 4500 nM

SMILES: CC(=O)NCCCC[C@H](NC(=O)[C@H](Cc1ccccc1)NC(=O)[C@@H]1Cc2ccccc2CN1C(=O)[C@@H](N)Cc1ccc(O)cc1)C(=O)O
- Ki [1]: 27.8 nM
- Ki [2]: > 4500 nM

SMILES: NC(=O)[C@H](CCC(=O)O)NC(=O)[C@H](Cc1ccccc1)NC(=O)[C@H](Cc1ccccc1)NC(=O)[C@@H]1Cc2ccccc2CN1C(=O)[C@@H](N)Cc1ccc(O)cc1
- Ki [1]: 9.9 nM
- Ki [2]: > 4500 nM

SMILES: NC(=O)C[C@H](NC(=O)[C@H](Cc1ccccc1)NC(=O)[C@@H]1Cc2ccccc2CN1C(=O)[C@@H](N)Cc1ccc(O)cc1)C(=O)O
- Ki [1]: 61.1 nM
- Ki [2]: > 4500 nM

SMILES: CC(=O)NCCCC[C@@H](NC(=O)[C@H](Cc1ccccc1)NC(=O)[C@@H]1Cc2ccccc2CN1C(=O)[C@@H](N)Cc1ccc(O)cc1)C(=O)O
- Ki [1]: 21.6 nM
- Ki [2]: > 4500 nM

SMILES: NC(=O)[C@@H](CCC(=O)O)NC(=O)[C@H](Cc1ccccc1)NC(=O)[C@@H]1Cc2ccccc2CN1C(=O)[C@@H](N)Cc1ccc(O)cc1
- Ki [1]: 34.9 nM
- Ki [2]: > 4500 nM

SMILES: NC(=O)[C@@H](CC(=O)O)NC(=O)[C@H](Cc1ccccc1)NC(=O)[C@H](Cc1ccccc1)NC(=O)[C@@H]1Cc2ccccc2CN1C(=O)[C@@H](N)Cc1ccc(O)cc1
- Ki [1]: 10.3 nM
- Ki [2]: 3280 nM

SMILES: NC(=O)[C@H](CC(=O)O)NC(=O)[C@H](Cc1ccccc1)NC(=O)[C@H](Cc1ccccc1)NC(=O)[C@@H]1Cc2ccccc2CN1C(=O)[C@@H](N)Cc1ccc(O)cc1
- Ki [1]: 9.5 nM
- Ki [2]: > 4000 nM

SMILES: NC(=O)C[C@@H](NC(=O)[C@H](Cc1ccccc1)NC(=O)[C@H](Cc1ccccc1)NC(=O)[C@@H]1Cc2ccccc2CN1C(=O)[C@@H](N)Cc1ccc(O)cc1)C(=O)O
- Ki [1]: 8.1 nM
- Ki [2]: 3200 nM

SMILES: CC(=O)NCCCC[C@@H](NC(=O)[C@H](Cc1ccccc1)NC(=O)[C@H](Cc1ccccc1)NC(=O)[C@@H]1Cc2ccccc2CN1C(=O)[C@@H](N)Cc1ccc(O)cc1)C(=O)O
- Ki [1]: 16.3 nM and 21.5 nM
- Ki [2]: > 4500 nM

SMILES: NC(=O)[C@@H](CCC(=O)O)NC(=O)[C@H](Cc1ccccc1)NC(=O)[C@H](Cc1ccccc1)NC(=O)[C@@H]1Cc2ccccc2CN1C(=O)[C@@H](N)Cc1ccc(O)cc1
- Ki [1]: 7.8 nM
- Ki [2]: 1950 nM

SMILES: NC(=O)C[C@@H](NC(=O)[C@H](Cc1ccccc1)NC(=O)[C@@H]1Cc2ccccc2CN1C(=O)[C@@H](N)Cc1ccc(O)cc1)C(=O)O
- Ki [1]: 13.7 nM
- Ki [2]: > 4500 nM

SMILES: NC(=O)CC[C@H](NC(=O)[C@H](Cc1ccccc1)NC(=O)[C@H](Cc1ccccc1)NC(=O)[C@@H]1Cc2ccccc2CN1C(=O)[C@@H](N)Cc1ccc(O)cc1)C(=O)O
- Ki [1]: 9.7 nM
- Ki [2]: > 4500 nM

SMILES: NC(=O)C[C@H](NC(=O)[C@H](Cc1ccccc1)NC(=O)[C@H](Cc1ccccc1)NC(=O)[C@@H]1Cc2ccccc2CN1C(=O)[C@@H](N)Cc1ccc(O)cc1)C(=O)O
- Ki [1]: 7.1 nM
- Ki [2]: > 4500 nM
